The results in this text go back to ChEMBL document CHEMBL1129364, “Pyrrolobenzothiazepinones and pyrrolobenzoxazepinones: novel and specific non-nucleoside HIV-1 reverse transcriptase inhibitors with antiviral activity” (J Med Chem, 1996).

Calls of active or inactive are those of the source. The rule behind the calls is not given here.

Experiment [1] deals with CEM-SS. The experiment can be described thus: (§1) Effective concentration against 50% survival of HIV -1 infected cells relative to uninfected untreated control (in vitro anti HIV-1 activity). The class given is functional, cell-based. The following applies: Homo sapiens. In a few lines: (§2)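 HIV-1-infected CEM T4 lymphocytes were scored for protection from cell death. […] An AZT-treated positive control was run at the same time.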

The subject of experiment [2] is CEM-SS. The experiment can be described thus: Cytotoxic concentration against 50% survival of uninfected untreated control CEM-SS cells. The following applies: Homo sapiens. Format: cell-based.
A short description of experiment [3]: Selective index is the ratio between IC50 and EC50. Format: functional. The essentials:
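Selectivity index calculated as CEM-SS cytotoxic IC50 divided by anti-HIV-1 EC50.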

Experiment [4] has as its target Human immunodeficiency virus type 1 reverse transcriptase (Human immunodeficiency virus 1, UniProt Q72547). The experiment can be described thus: (§3) Compound was tested for Inhibition of HIV-1 RT activity. The essentials: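 Recombinant HIV-1 RT (0.1 unit), 37 °C for 30 min in 50 mM Tris·HCl pH 8.2, 1 mM DTT, 80 mM KCl, 12 mM MgCl2, 0.01% Triton X-100. Template-primer poly(rA)/(dT)12-18 with [3H]dTTP or poly(rC)/(dG)12-18 with [3H]dGTP. Compounds added in DMSO (10% final). Stopped with 20% TCA; precipitate counted. IC50 is the mean of at least three experiments.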

The nature of experiment [5]: as §1. The class given is functional. To be noted: Human immunodeficiency virus 1. In a few lines: as §2
Experiment [6] addresses Human immunodeficiency virus type 1 protease (Human immunodeficiency virus 1, UniProt Q72874). The description is as §3. In a few lines: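 Recombinant HIV-1 RT (0.1 unit) was incubated 30 min at 37 °C in 50 mM Tris·HCl pH 8.2 with 1 mM DTT, 80 mM KCl, 12 mM MgCl2 and 0.01% Triton X-100. Template-primer was poly(rA)/(dT)12-18 with [3H]dTTP or poly(rC)/(dG)12-18 with [3H]dGTP. DMSO was 10% final. Reactions were stopped with TCA and precipitated radioactivity counted. IC50 is the mean of at least three experiments.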

Experiment [7] is described as follows: Effective concentration against 50% survival of HIV -1 infected cells relative to uninfected untreated control (in vitro anti HIV-1 activity); NA =' Not active'. The class given is functional, Human immunodeficiency virus 1. In a few lines:
as §2

For experiment [8], the system named is CEM-SS. The experiment can be described thus: ED50 value determined from the inhibition of HIV strain HIV-1 RF, activity tested on CEM-SS cell lines. The class given is functional. The following applies: Homo sapiens, read-out: ED50 (the source's name).
Experiment [9] deals with CEM-SS. In words: IC50 value determined from the inhibition of HIV strain HIV-1 RF, activity tested on CEM-SScell lines. The class given is functional, cell-based. To be noted: Homo sapiens. In a few lines:
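Cell-protection assay: HIV-1-infected T4 lymphocytes (CEM-SS) scored for survival. The value is the drug concentration giving 50% survival of infected cells relative to uninfected untreated controls. An AZT-treated positive control was run at the same time under identical conditions. Details follow a previously reported procedure.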

Experiment [10] deals with Human immunodeficiency virus 2. The experiment can be described thus: In vitro inhibitory activity against HIV-2 (ROD) HIV strain; NT ='Not active'. Format: functional, organism-based. In a few lines:
(§4)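 ED50 measured against a panel of viruses in MT-2, MT-4 and CEM-SS cells. The panel comprised HIV-1 (6S) and (6R), the pyridinone-resistant strain A-17, HIV-1 IIIB, HIV-1 RF, a diphenyl sulfone-resistant HIV, N119, SIV MAC 251 and HIV-2 ROD.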

Experiment [11] concerns Human immunodeficiency virus 1. The experiment can be described thus: In vitro inhibitory activity against HIV-1 (A-17) HIV strain; NT ='Not active'. Format: functional, organism-based. In a few lines:
as §4

Experiment [12] deals with MT4. The experiment can be described thus: IC50 value determined from the inhibition of HIV strain AZT-sensitive activity tested on MT-4 cell lines. The class given is functional, cell-based. To be noted: Homo sapiens.
Experiment [13] concerns MT4. The experiment can be described thus: IC50 value determined from the inhibition of HIV strain HIV-1 (6R), activity tested on MT-4 cell lines. The following applies: Homo sapiens. The class given is functional, cell-based.
Experiment [14] deals with MT4. In words: ED50 value determined from the inhibition of HIV strain AZT-sensitive activity tested on MT-4 cell lines. The class given is functional. The following applies: Homo sapiens, read-out: ED50 (the source's name).
Experiment [15] relates to MT4. In words: ED50 value determined from the inhibition of HIV strain HIV-1 (6R), activity tested on MT-4 cell lines. The class given is functional. To be noted: Homo sapiens, read-out: ED50 (the source's name).
The test system of experiment [16] is MT4. In words: ED50 value determined from the inhibition of HIV strain HIV-1(IIIB), activity tested on MT-4 cell lines. The class given is functional. The following applies: Homo sapiens, read-out: ED50 (the source's name).
Experiment [17] can be described thus: SI - selectivity index determined from the ratio of IC50 to the ED50 determined on MT-4 cell lines of AZT-sensitive HIV strain. Format: functional, MT4.
Experiment [18] can be described thus: Selectivity index is the ratio between IC50 and ED50 from HIV-1 (6R) on MT-4 cell lines. Format: functional, MT4.
The nature of experiment [19]: Selectivity index is the ratio between IC50 and ED50 from HIV-1 (IIIB) on MT-4 cell lines. Format: functional, MT4.
Experiment [20] relates to MT4. In words: IC50 value determined from the inhibition of HIV strain HIV-1(IIIB), activity tested on MT-4 cell lines. Format: functional, cell-based. To be noted: Homo sapiens.
Experiment [21] can be described thus: Selective index is the ratio between IC50 and EC50 from CEM-SS cells. Format: functional.
Experiment [22] concerns Human immunodeficiency virus 2. In words: Inhibitory activity against HIV-2 (ROD); NA ='Not active'. Format: functional, organism-based. In a few lines:
as §4

Experiment [23] relates to Human immunodeficiency virus 1. The experiment can be described thus: Inhibitory activity against HIV-1 (A-17 cell lines); NA ='Not active'. Format: functional, organism-based. In a few lines:
as §4

In experiment [24] the test system is Human immunodeficiency virus 1. In words: Effective dose against AZT resistant strain; NA ='Not active'. The class given is functional, organism-based.
Experiment [25] concerns Human immunodeficiency virus 1. In words: Effective dose against HIV-1 (IIIB strain); NA ='Not active'. Format: functional, organism-based. In a few lines: as §4
Experiment [26] has as its system MT2. In words: ED50 value determined from the inhibition of HIV strain AZT-sensitive activity tested on MT-2 cell lines. Format: functional. The following applies: Homo sapiens, read-out: ED50 (the source's name).
The subject of experiment [27] is MT2. The experiment can be described thus: IC50 value determined from the inhibition of HIV strain AZT-sensitive activity tested on MT-2 cell lines. To be noted: Homo sapiens. The class given is functional, cell-based.
Experiment [28] can be described thus: Effective concentration against 50% survival of HIV -1 infected cells relative to uninfected untreated control (in vitro anti HIV-1 activity); NA ='Not active'. The class given is functional, Human immunodeficiency virus 1. In a few lines:
as §2

Compound `Cc1cn([C@H]2C[C@H](N=[N+]=[N-])[C@@H](CO)O2)c(=O)[nH]c1=O` [ZIDOVUDINE] gave an EC50 in the experiment on CEM-SS [1] of 0.0019 µM. The IC50 in the experiment on CEM-SS [2] was above 1 µM. For the same compound, the SI in experiment [3] came to 526.

As for `CC(C)=CCC1(c2ccccc2)Oc2ccccc2-n2cccc2C1=O` (stereo unspecified), the IC50 is 120 µM in the experiment with CEM-SS [2] and above 500 µM in [4].

Turning to `CCC1(c2ccccc2)Oc2cc3ccccc3cc2-n2cccc2C1=O` (stereo unspecified), half-maximal inhibition in experiment [4] (IC50) required 150 µM.

In experiment [4], `CCC1(c2ccccc2)C(=O)c2cccn2-c2ccccc2S1(=O)=O` (stereo unspecified) showed an IC50 above 300 µM.

In the case of `CCC1(c2ccccc2)C(=O)c2cccn2-c2ccccc2[S+]1[O-]` (stereo unspecified), the IC50 in experiment [4] turned out to be 500 µM.

In the case of `CCC1(c2ccc3ccccc3c2)Oc2ccccc2-n2cccc2C1=O` (stereo unspecified), the IC50 in the experiment on CEM-SS [2] is 37.3 µM; in experiment [4], 0.5 µM. In addition, the EC50 in experiment [5] was 0.85 µM. In addition, the SI in experiment [3] amounted to 44.

Consider `CC1(c2ccccc2)Sc2ccccc2-n2cccc2C1=O` (stereo unspecified), for which the EC50 in experiment [5] was found to be 0.81 µM. In [4], this compound gave an IC50 of 5 µM.

Regarding `O=C1c2cccn2-c2cc3ccccc3cc2OC1c1ccccc1` (stereo unspecified), in experiment [4], the IC50 is above 300 µM.

For `CCCC1(c2ccccc2)Oc2ccccc2-n2cccc2C1=O` (stereo unspecified), the concentration for half-maximal inhibition (IC50) is above 150 µM in the experiment on CEM-SS [2] and 500 µM in experiment [4].

The compound `CCOC1=C(c2ccccc2)Oc2ccccc2-n2cccc21` had an IC50 in experiment [6] above 300 µM.

Regarding `CCc1cc(NCc2nc3c(Cl)ccc(Cl)c3o2)c(O)nc1C` [L-697661], in [4], half-maximal inhibition (IC50) was put at 0.15 µM.

`C=CCC1(c2ccccc2)Oc2ccccc2-n2cccc2C1=O` (stereo unspecified): the values for the IC50 (in the experiment on CEM-SS [2]; in experiment [4]) were 6.4 µM and 25 µM, respectively. This compound also yielded an EC50 in experiment [5] of 0.71 µM. For the same compound, in [3], the SI was found to be 9.

Regarding `O=C1c2cccn2-c2ccccc2OC1(CC1CC1)c1ccccc1` (stereo unspecified), the IC50 is 11.8 µM in the experiment with CEM-SS [2] and above 500 µM in experiment [4].

In the case of `O=C1c2cccn2-c2ccccc2SC1c1ccccc1` (stereo unspecified), the half-maximal inhibitory concentration (IC50) in the experiment with CEM-SS [2] amounted to 18.3 µM; in experiment [4] it was 100 µM.

On to `CCC1(c2ccccc2)Sc2c(Cl)cccc2-n2cccc2C1=O` (stereo unspecified), for which the IC50 in [4] was 500 µM.

Turning to `CC1(c2ccccc2)Oc2ccccc2-n2cccc2C1=O` (stereo unspecified), the IC50 with CEM-SS [2] was 6.9 µM; in experiment [4], 10 µM. The compound further registered an EC50 in [5] of 0.35 µM. Besides, in [3], the SI amounted to 19.7.

As for `CCC1(c2ccccc2)Sc2cccc(Cl)c2-n2cccc2C1=O` (stereo unspecified), the IC50 result was “Not Active” in [7] and 600 µM in experiment [4].

As to `CCCC1(CC)Oc2ccccc2-n2cccc2C1=O` (stereo unspecified), the IC50 in experiment [4] stood at 10 µM.

Consider `CCC1(c2ccccc2)Oc2ccccc2-n2cccc2C1=O` (stereo unspecified), for which the EC50 in the experiment with CEM-SS [8] is 0.12 µM; in experiment [5], 0.47 µM; in the experiment with MT4 [14] it was 0.42 µM; in the experiment on MT4 [15], 1.6 µM; in the experiment on MT4 [16], 0.13 µM. For the same compound, the half-inhibitory concentration (IC50) with CEM-SS [2] was 4.9 µM; in the experiment with CEM-SS [9], 10.4 µM; with MT4 [12], 3.3 µM; in the experiment with MT4 [13] it was 2.9 µM; in experiment [4], 0.25 µM; in the experiment with MT4 [20], 3.31 µM. In addition, the outcome in experiment [10] and in [11] was inactive. Further, the SI in experiment [17] is 8; in experiment [18] it was 1.7; in [19] it was 25; in experiment [21] it was 10.4.

Turning to `CCC1(c2ccccc2)Sc2ccccc2-n2cccc2C1=O` (stereo unspecified), the IC50 was determined as 100 µM in the experiment on CEM-SS [2], 110 µM with MT2 [27] and 15 µM in experiment [4]. Besides, the outcome in [22], in experiment [23], in experiment [24] and in [25] was inactive. Moreover, the EC50 in experiment [5] worked out at 1.8 µM; in the experiment on MT2 [26] it was 8.7 µM. The SI in experiment [3] turned out to be 55.2.

Consider `O=C1c2cccn2-c2ccccc2OC1c1ccccc1` (stereo unspecified), for which the IC50 in experiment [4] is above 300 µM.

Regarding `CCC1(c2ccccc2)Sc2ccc(C)cc2-n2cccc2C1=O` (stereo unspecified), the figures for the IC50 result in experiment [28] and in [4] were “Not Active” and above 600 µM, respectively.

Take `CCC1(CC=C(C)C)Oc2ccccc2-n2cccc2C1=O` (stereo unspecified): the IC50 in the experiment on CEM-SS [2] came to 45.2 µM. In [5], this compound had an EC50 of 1.35 µM. In experiment [3], the SI turned out to be 35.

In experiment [4], `C=CCC1(CC)Oc2ccccc2-n2cccc2C1=O` (stereo unspecified) had an IC50 of 5 µM.

In experiment [4], `O=C1c2cccn2-c2ccccc2OC1c1ccc2ccccc2c1` (stereo unspecified) displayed an IC50 above 300 µM.

For the compound `CCC1Oc2ccccc2-n2cccc2C1=O` (stereo unspecified), the IC50 in experiment [4] was determined as 100 µM.

For orientation: IC50 means the point on the concentration scale where inhibition reaches its midpoint.
